Measured values collected from several papers.
Target: Ephrin type-B receptor 4 (EPHB4, Homo sapiens, UniProt P54760)
One construct used (P54760 16-987): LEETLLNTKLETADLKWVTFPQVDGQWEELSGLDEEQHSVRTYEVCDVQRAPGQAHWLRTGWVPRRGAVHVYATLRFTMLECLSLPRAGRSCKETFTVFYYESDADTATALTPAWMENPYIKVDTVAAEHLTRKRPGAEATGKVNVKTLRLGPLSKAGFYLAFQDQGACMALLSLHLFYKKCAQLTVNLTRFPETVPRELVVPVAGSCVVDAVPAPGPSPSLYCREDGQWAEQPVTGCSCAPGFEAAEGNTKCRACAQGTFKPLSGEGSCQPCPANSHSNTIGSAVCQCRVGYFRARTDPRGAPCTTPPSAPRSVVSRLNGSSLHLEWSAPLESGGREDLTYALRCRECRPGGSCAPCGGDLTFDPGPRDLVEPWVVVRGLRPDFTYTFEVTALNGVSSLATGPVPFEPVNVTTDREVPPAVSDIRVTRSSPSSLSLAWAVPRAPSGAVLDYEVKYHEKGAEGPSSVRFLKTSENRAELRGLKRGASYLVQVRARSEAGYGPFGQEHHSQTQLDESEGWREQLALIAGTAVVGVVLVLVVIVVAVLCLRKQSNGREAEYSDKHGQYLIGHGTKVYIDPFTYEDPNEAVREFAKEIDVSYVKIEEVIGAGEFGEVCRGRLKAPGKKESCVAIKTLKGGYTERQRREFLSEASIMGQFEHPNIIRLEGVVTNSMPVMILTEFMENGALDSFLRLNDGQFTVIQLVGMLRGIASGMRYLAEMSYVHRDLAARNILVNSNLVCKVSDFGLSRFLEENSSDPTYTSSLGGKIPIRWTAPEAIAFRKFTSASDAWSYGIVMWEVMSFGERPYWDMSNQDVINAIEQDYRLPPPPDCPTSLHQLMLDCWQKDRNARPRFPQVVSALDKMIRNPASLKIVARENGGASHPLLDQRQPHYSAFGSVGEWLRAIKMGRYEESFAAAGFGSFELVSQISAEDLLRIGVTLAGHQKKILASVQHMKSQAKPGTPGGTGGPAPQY

For `CCCS(=O)(=O)Nc1ccc(F)c(C(=O)c2c[nH]c3ncc(-c4ccc(Cl)cc4)cc23)c1F`, the inhibition was less than 20% (enzyme activity, inhibitor; 1 µM).
`Oc1cccc(-c2nc(N3CCOCC3)c3oc4ncccc4c3n2)c1` has a remaining activity of 86% (enzyme activity, inhibitor; 10 µM).
With `N#CCCc1ccc2c(c1)-c1[nH]c3ccc([N+](=O)[O-])cc3c1CC(=O)N2` the remaining signal was 82.2% (cell-free assay; 0.5 µM).
With `CNC(=O)c1cc2c(Oc3ccc(NC(=O)C4(C(=O)Nc5ccc(F)cc5)CC4)cc3)ccnc2cc1OC` the inhibition was 83% (enzyme activity, inhibitor, radiometric; 1 µM).
The remaining activity of `COc1cc(Nc2cnc(C#N)c(O[C@H](C)CN(C)C)n2)ncc1-c1cnn(C)c1` is reported as 88% (enzyme activity, inhibitor, radiometric; 10 µM).
With `FC(F)c1nc2ccccc2n1-c1nc(N2CCOCC2)nc(N2CCOCC2)n1` the remaining activity was 105% (enzyme activity, inhibitor; 10 µM).
With `Cc1ccc(Nc2nccc(N(C)c3ccc4c(C)n(C)nc4c3)n2)cc1S(N)(=O)=O` the remaining signal was 93.8% (cell-free assay; 0.5 µM).
For `CSc1cccnc1N1CCN(Cc2nc3ccccc3[nH]2)CC1`, the remaining binding was 100% (cell-free assay, competition with immobilised ligand; 1 µM).
For `CCCOc1ccc(OC)c(F)c1C(=O)c1ccc(C(=O)N[C@@H]2CNC[C@H]2NC(=O)c2ccc3[nH]ncc3c2)cc1`, the remaining activity was 79% (enzyme activity, inhibitor; 10 µM).
`N#Cc1ccc(Nc2ccc3[nH]c(=O)[nH]c3c2)c(Cl)c1` has a remaining binding of 98% (cell-free assay, competition with immobilised ligand; 1 µM).
The inhibition of `CC/C(=N\NC(=O)NCc1cccc(O)c1)c1ccc(O)c(C)c1O` is reported as 0.2% (enzyme activity, inhibitor; 0.1 µM).
For `Cc1cnc(NC2CCOCC2)nc1-n1cnc(C(=O)NC(CN)c2cc(F)cc(Cl)c2)c1` (stereo not drawn), the remaining activity was 89% (enzyme activity, inhibitor, radiometric; 1 µM).
`CC(C)(C)c1nc(-c2cccc(NS(=O)(=O)c3c(F)cccc3F)c2F)c(-c2ccnc(N)n2)s1` has a remaining activity of 97% (enzyme activity, inhibitor, radiometric; 1 µM).
With `COc1ccc(COc2ccc(Cc3cnc(N)nc3N)cc2OC)cc1` the remaining signal was 90.5% (cell-free assay; 0.5 µM).
`O=C(Nc1cnn(-c2csc(C(=O)NC3COC3)c2)c1)Nc1ccccc1Cl` gave a remaining activity of 97.8% (enzyme activity, inhibitor; 5 µM).
`CN([C@@H]1CCc2c(CC(=O)O)c3cc(S(C)(=O)=O)ccc3n2C1)S(=O)(=O)c1ccc(F)cc1` gave a remaining binding of 95% (cell-free assay, competition with immobilised ligand; 1 µM).
For `COc1cc2ncnc(Nc3ccc(Oc4ccccc4)cc3C)c2cc1OC`, the inhibition was 21% (enzyme activity, inhibitor; 1 µM).
`Nc1cnc(N2CCc3cc(S(=O)(=O)Nc4c(F)cc(Cl)cc4F)cc(N4CCCC4=O)c32)nc1` has a remaining binding of 100% (cell-free assay, competition with immobilised ligand; 1 µM).
`O=C1Nc2ccc(Cl)cc2C1=Cc1cc(Cl)c(O)c(Cl)c1` has a remaining signal of 100% (cell-free assay; 0.5 µM).
`Cc1ccc(C(=O)Nc2ccc(CN3CCN(C)CC3)c(C(F)(F)F)c2)cc1C#Cc1cnc2cccnn12` gave a remaining signal of 92% (cell-free assay; 23.5 nM).
`COc1cc(/C=C/C(=O)CC(=O)/C=C/c2ccc(O)c(OC)c2)ccc1O` has an activity vs control of 105% (enzyme activity, inhibitor; 1 µM).
With `c1ccc(CNc2nc(N3CCOc4ccccc43)nc3c2CCCC3)cc1` the inhibition was -4% (target engagement in cells, inhibitor, chemoproteomics; 20 mM).
With `CS(=O)(=O)N1CCCC(NC(=O)[C@H](CCC2CCCCC2)NC(=O)c2ccc(CNc3ncnc4c3nnn4-c3ccccc3)cc2)C1` (stereo partly drawn) the remaining binding was 96% (cell-free assay, competition with immobilised ligand; 0.1 µM).
With `Cc1[nH]c(/C=C2\C(=O)Nc3ccc(F)cc32)c(C)c1C(=O)N[C@H]1CCN(C(=O)N(C)C)C1` the remaining activity was 101% (enzyme activity, inhibitor; 1 µM).
`O=C(NCc1ncc(C(F)(F)F)cc1Cl)c1ccc2c(c1)C1(CCS(=O)(=O)CC1)[C@H](C1CC1)N2S(=O)(=O)c1ccc(F)cc1` gave a remaining binding of 100% (cell-free assay, competition with immobilised ligand; 1 µM).
For `Cc1sc(C(=O)NC2COC2)cc1-n1cc(NC(=O)Nc2c(F)cccc2Cl)cn1`, the remaining activity was 93.7% (enzyme activity, inhibitor; 10 µM).
For `CO[C@H]1CC[C@H](CNc2ccc(S(=O)(=O)NC(=O)c3ccc(N4CCN(CC5=C(c6ccc(Cl)cc6)CC(C)(C)CC5)CC4)cc3Oc3cnc4[nH]ccc4c3)cc2[N+](=O)[O-])CC1`, the remaining binding was 100% (cell-free assay, competition with immobilised ligand; 1 µM).
`CC(C)(O)[C@H]1CC[C@H](Nc2ccc3ncc(-c4cccc(C(F)(F)F)c4)n3n2)CC1` gave a remaining activity of 78.2% (enzyme activity, inhibitor; 1 µM).
With `CC(=O)Nc1c(C(C)=O)c(=O)n(C)c2nc(-c3ccc(Cl)cc3Cl)c(-c3ccc(Cl)cc3)cc12` the remaining binding was 100% (cell-free assay, competition with immobilised ligand; 1 µM).
The inhibition of `CNCc1ccc(-c2cc(-c3nc(-c4ccc(S(=O)(=O)C(C)C)cc4)cnc3N)on2)cc1` is reported as 0% (enzyme activity, inhibitor; 0.4 µM).
